What all share (parameters): scale not given: the % may be the effect or the level left
For assay [1], the species on record is Rattus norvegicus. Put plainly: Reduction in sterol level in CFE rat […] in serum at 0.005% of diet treated through diet for 6 days relative to control. The assay is classed as functional.
The species named for assay [2] is Rattus norvegicus. Put plainly: Reduction in triglyceride level in CFE rat […] in serum at 0.005% of diet treated through diet for 6 days relative to control. The assay is classed as functional.
Assay [3] is filed under the species Rattus norvegicus. Put plainly: Reduction in triglyceride level in CFE rat […] in serum at 0.3% of diet treated through diet for 6 days relative to control. Type of assay: functional.
The species named for assay [4] is Rattus norvegicus. Put plainly: Reduction in sterol level in CFE rat […] in serum at 0.3% of diet treated through diet for 6 days relative to control. Type of assay: functional.
The species entered for assay [5] is Rattus norvegicus. Put plainly: Reduction in sterol level in CFE rat […] at 0.025% of diet treated through diet for 6 days relative to control. The assay is classed as functional, Serum. Summed up: (§1)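 Compound dissolved in methanol-chloroform (1:3 v/v), mixed into ground rat chow at 0.1, 0.05 or 0.025% (w/w), and solvent evaporated; controls received solvent-treated chow. Rats fed ad libitum with water for 6 days, then killed fed and bled. Serum sterols and triglycerides measured by autoanalyzer. Values given as percent of control, mean ± SE; significance by Student's t test.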

The species entered for assay [6] is Rattus norvegicus. Put plainly: Reduction in sterol level in CFE rat […] in serum at 0.1% of diet treated through diet for 6 days relative to control. Type of assay: functional. In outline:
as §1

The species named for assay [7] is Rattus norvegicus. Put plainly: Reduction in triglyceride level in CFE rat […] in serum at 0.05% of diet treated through diet for 6 days relative to control. The assay is classed as functional. Summed up:
as §1

The species entered for assay [8] is Rattus norvegicus. Put plainly: Reduction in triglyceride level in CFE rat […] at 0.025% of diet treated through diet for 6 days relative to control. Type of assay: functional, Serum. In outline: as §1
For assay [9], the species on record is Rattus norvegicus. Put plainly: Reduction in sterol level in CFE rat […] in serum at 0.05% of diet treated through diet for 6 days relative to control. Type of assay: functional. Summed up:
as §1

Assay [10] is filed under the species Rattus norvegicus. Put plainly: Reduction in triglyceride level in CFE rat […] in serum at 0.1% of diet treated through diet for 6 days relative to control. Type of assay: functional. Summed up:
as §1

For `FC(F)(F)c1ccc(-c2ccc(OCCN3CCCC3)cc2)cc1` [BOXIDINE], the Activity in the assay filed under Rattus norvegicus [1] was determined as 60%; in the assay listed under Rattus norvegicus [2] it was 55%.

`CCOC(=O)C(C)(C)Oc1ccc(Cl)cc1` [CLOFIBRATE]: the Activity was determined as 42% in the assay filed under Rattus norvegicus [3] and 81% in the assay listed under Rattus norvegicus [4].

Turning to `CCCCCCCCCCCCCCCCOc1c(Br)cc(C(=O)OC)cc1Br`, the Activity stood at 94% in the assay listed under Rattus norvegicus [5]; 82% in the assay listed under Rattus norvegicus [6]; 103% in the assay listed under Rattus norvegicus [7]; 96% in the assay filed under Rattus norvegicus [8]; 94% in the assay listed under Rattus norvegicus [9]; 88% in the assay listed under Rattus norvegicus [10].

As to `COC(=O)c1ccc(OCCCCCCCCCCCOS(C)(=O)=O)cc1`, the Activity in the assay listed under Rattus norvegicus [5] is given as 105%; in the assay listed under Rattus norvegicus [6], 91%; in the assay listed under Rattus norvegicus [7] it was 81%; in the assay filed under Rattus norvegicus [8], 79%; in the assay listed under Rattus norvegicus [9], 105%; in the assay filed under Rattus norvegicus [10] it was 72%.

The values are drawn from ChEMBL document CHEMBL3272177, “Hypolipidemic alkoxybenzoic acids” (1976).
